Results as given in ChEMBL document CHEMBL3098105, “7,7'-Diazaindirubin--a small molecule inhibitor of casein kinase 2 in vitro and in cells” (Bioorg Med Chem, 2014).

How the values were obtained:
[1] = biological target: Serine/threonine-protein kinase PAK 6 (Homo sapiens) (UniProt Q9NQU5); assay: Inhibition of human PAK6 assessed as residual activity at 1 uM relative to control
[2] = biological target: Tyrosine-protein kinase receptor TYRO3 (Homo sapiens) (UniProt Q06418); assay: Inhibition of human Rse assessed as residual activity at 1 uM relative to control
[3] = biological target: Protein kinase C eta type (Homo sapiens) (UniProt P24723); assay: Inhibition of human PKCeta assessed as residual activity at 1 uM relative to control
[4] = biological target: Tyrosine-protein kinase Fes/Fps (Homo sapiens) (UniProt P07332); assay: Inhibition of human Fes assessed as residual activity at 1 uM relative to control
[5] = biological target: Platelet-derived growth factor receptor beta (Homo sapiens) (UniProt P09619); assay: Inhibition of human PDGFRbeta assessed as residual activity at 1 uM relative to control
[6] = biological target: Serine/threonine-protein kinase Chk2 (Homo sapiens) (UniProt O96017); assay: Inhibition of human CHK2 assessed as residual activity at 1 uM relative to control
[7] = biological target: Myosin light chain kinase, smooth muscle (Homo sapiens) (UniProt Q15746); assay: Inhibition of human MLCK assessed as residual activity at 1 uM relative to control
[8] = biological target: Aurora kinase C (Homo sapiens) (UniProt Q9UQB9); assay: Inhibition of Aurora-C (unknown origin) assessed as residual activity at 1 uM relative to control
MCF7 [9] = assay: Cell cycle arrest in human MCF7 cells assessed as accumulation at G1 phase at 0.25 uM after 24 hrs using propidium iodide staining by FACS analysis (reference value: 57.74%); type: functional
786-0 = assay: Antiproliferative activity against human 786-0 cells after 3 days by sulforhodamine B assay; type: functional; details: 786-0, 72 h
Procedure, shortened: (§1)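 Tested in the NCI 60 cell line panel. GI50 is the concentration giving 50% inhibition of cell growth, and values are the mean of two series of tests.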

[10] = biological target: BDNF/NT-3 growth factors receptor (Homo sapiens) (UniProt Q16620); assay: Inhibition of human TrkB assessed as residual activity at 1 uM relative to control
[11] = biological target: Serine/threonine-protein kinase Sgk2 (Homo sapiens) (UniProt Q9HBY8); assay: Inhibition of human SGK2 assessed as residual activity at 1 uM relative to control
CCRF-CEM = assay: Antiproliferative activity against human CCRF-CEM cells after 3 days by sulforhodamine B assay; type: functional; details: 72 h; procedure, shortened: as §1
[12] = biological target: Vascular endothelial growth factor receptor 3 (Homo sapiens) (UniProt P35916); assay: Inhibition of VEGF-R3 (unknown origin) assessed as residual activity at 1 uM relative to control
DU-145 = assay: Antiproliferative activity against human DU145 cells after 3 days by sulforhodamine B assay; type: functional; details: DU-145, 72 h; procedure, shortened: as §1
[13] = biological target: Misshapen-like kinase 1 (Homo sapiens) (UniProt Q8N4C8); assay: Inhibition of human MINK assessed as residual activity at 1 uM relative to control
[14] = biological target: Ribosomal protein S6 kinase alpha-5 (Homo sapiens) (UniProt O75582); assay: Inhibition of human MSK1 assessed as residual activity at 1 uM relative to control
[15] = biological target: Serine/threonine-protein kinase 24 (Homo sapiens) (UniProt Q9Y6E0); assay: Inhibition of human MST3 assessed as residual activity at 1 uM relative to control
SK-MEL-5 = assay: Antiproliferative activity against human SK-MEL-5 cells after 3 days by sulforhodamine B assay; type: functional; details: SK-MEL-5, 72 h; procedure, shortened: as §1
[16] = biological target: Activated CDC42 kinase 1 (Homo sapiens) (UniProt Q07912); assay: Inhibition of human ACK1 assessed as residual activity at 1 uM relative to control
[17] = biological target: Fibroblast growth factor receptor 1 (Homo sapiens) (UniProt P11362); assay: Inhibition of human FGFR1 assessed as residual activity at 1 uM relative to control
[18] = biological target: Homeodomain-interacting protein kinase 3 (Homo sapiens) (UniProt Q9H422); assay: Inhibition of human HIPK3 assessed as residual activity at 1 uM relative to control
TK-10 = assay: Antiproliferative activity against human TK10 cells after 3 days by sulforhodamine B assay; type: functional; details: TK-10, 72 h
MOLT-4 = assay: Antiproliferative activity against human MOLT4 cells after 3 days by sulforhodamine B assay; type: functional; details: MOLT-4, 72 h; procedure, shortened: as §1
[19] = biological target: T1, Serine/threonine-protein kinase Chk1 (Homo sapiens) (UniProt O14757); assay: Inhibition of human CHK1 assessed as residual activity at 1 uM relative to control
T1 sequence (whole entry): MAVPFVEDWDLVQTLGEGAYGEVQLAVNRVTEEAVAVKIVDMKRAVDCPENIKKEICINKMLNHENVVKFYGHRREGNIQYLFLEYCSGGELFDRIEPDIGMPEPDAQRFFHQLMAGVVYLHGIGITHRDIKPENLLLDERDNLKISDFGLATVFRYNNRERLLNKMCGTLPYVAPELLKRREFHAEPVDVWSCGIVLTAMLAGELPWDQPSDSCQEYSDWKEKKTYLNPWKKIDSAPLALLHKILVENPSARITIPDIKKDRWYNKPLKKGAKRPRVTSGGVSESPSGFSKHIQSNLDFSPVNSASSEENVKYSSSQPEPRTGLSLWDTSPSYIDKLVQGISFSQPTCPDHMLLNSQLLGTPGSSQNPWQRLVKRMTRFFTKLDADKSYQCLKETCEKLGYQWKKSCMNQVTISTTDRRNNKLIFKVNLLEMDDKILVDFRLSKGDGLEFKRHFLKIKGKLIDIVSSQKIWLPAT

[20] = biological target: Calcium/calmodulin-dependent protein kinase type 1 (Homo sapiens) (UniProt Q14012); assay: Inhibition of human CaMK1 assessed as residual activity at 1 uM relative to control
[21] = biological target: Proto-oncogene tyrosine-protein kinase Src (Homo sapiens) (UniProt P12931); assay: Inhibition of SRC (unknown origin) assessed as residual activity at 1 uM relative to control
MCF7 [22] = assay: Cell cycle arrest in human MCF7 cells assessed as accumulation at G1 phase at 1 uM after 24 hrs using propidium iodide staining by FACS analysis (reference value: 57.74%); type: functional
[23] = biological target: Receptor-type tyrosine-protein kinase FLT3 (Homo sapiens) (UniProt P36888); assay: Inhibition of FLT3 (unknown origin) assessed as residual activity at 10 uM relative to control
[24] = biological target: Receptor-interacting serine/threonine-protein kinase 2 (Homo sapiens) (UniProt O43353); assay: Inhibition of human RIPK2 assessed as residual activity at 1 uM relative to control
[25] = biological target: Macrophage colony-stimulating factor 1 receptor (Homo sapiens) (UniProt P07333); assay: Inhibition of human Fms assessed as residual activity at 1 uM relative to control
[26] = biological target: Insulin-like growth factor 1 receptor (Homo sapiens) (UniProt P08069); assay: Inhibition of IGF1-R (unknown origin) assessed as residual activity at 1 uM relative to control
Homo sapiens = species on record: Homo sapiens; assay: Inhibition of human PKA assessed as residual activity at 1 uM relative to control

Serine/threonine-protein kinase PAK 6 (Homo sapiens), sequence (Q9NQU5 whole entry, looked up): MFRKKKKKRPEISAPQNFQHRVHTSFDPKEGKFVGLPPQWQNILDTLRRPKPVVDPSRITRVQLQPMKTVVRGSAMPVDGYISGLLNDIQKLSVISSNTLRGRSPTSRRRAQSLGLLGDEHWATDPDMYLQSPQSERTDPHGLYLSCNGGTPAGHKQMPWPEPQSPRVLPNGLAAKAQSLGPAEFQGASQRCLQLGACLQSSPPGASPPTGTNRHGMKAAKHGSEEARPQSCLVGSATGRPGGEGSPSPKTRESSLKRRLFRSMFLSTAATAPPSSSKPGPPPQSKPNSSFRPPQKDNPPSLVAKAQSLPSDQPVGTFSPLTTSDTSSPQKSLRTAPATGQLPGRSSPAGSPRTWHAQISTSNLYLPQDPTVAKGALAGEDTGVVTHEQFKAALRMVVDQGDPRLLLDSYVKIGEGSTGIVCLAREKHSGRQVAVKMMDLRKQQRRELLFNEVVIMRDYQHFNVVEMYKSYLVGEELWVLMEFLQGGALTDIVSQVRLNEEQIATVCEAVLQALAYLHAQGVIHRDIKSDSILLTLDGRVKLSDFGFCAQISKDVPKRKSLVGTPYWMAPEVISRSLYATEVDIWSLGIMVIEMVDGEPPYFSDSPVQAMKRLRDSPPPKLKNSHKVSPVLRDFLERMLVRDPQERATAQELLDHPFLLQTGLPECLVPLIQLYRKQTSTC
Misshapen-like kinase 1 (Homo sapiens), sequence (Q8N4C8 whole entry, looked up): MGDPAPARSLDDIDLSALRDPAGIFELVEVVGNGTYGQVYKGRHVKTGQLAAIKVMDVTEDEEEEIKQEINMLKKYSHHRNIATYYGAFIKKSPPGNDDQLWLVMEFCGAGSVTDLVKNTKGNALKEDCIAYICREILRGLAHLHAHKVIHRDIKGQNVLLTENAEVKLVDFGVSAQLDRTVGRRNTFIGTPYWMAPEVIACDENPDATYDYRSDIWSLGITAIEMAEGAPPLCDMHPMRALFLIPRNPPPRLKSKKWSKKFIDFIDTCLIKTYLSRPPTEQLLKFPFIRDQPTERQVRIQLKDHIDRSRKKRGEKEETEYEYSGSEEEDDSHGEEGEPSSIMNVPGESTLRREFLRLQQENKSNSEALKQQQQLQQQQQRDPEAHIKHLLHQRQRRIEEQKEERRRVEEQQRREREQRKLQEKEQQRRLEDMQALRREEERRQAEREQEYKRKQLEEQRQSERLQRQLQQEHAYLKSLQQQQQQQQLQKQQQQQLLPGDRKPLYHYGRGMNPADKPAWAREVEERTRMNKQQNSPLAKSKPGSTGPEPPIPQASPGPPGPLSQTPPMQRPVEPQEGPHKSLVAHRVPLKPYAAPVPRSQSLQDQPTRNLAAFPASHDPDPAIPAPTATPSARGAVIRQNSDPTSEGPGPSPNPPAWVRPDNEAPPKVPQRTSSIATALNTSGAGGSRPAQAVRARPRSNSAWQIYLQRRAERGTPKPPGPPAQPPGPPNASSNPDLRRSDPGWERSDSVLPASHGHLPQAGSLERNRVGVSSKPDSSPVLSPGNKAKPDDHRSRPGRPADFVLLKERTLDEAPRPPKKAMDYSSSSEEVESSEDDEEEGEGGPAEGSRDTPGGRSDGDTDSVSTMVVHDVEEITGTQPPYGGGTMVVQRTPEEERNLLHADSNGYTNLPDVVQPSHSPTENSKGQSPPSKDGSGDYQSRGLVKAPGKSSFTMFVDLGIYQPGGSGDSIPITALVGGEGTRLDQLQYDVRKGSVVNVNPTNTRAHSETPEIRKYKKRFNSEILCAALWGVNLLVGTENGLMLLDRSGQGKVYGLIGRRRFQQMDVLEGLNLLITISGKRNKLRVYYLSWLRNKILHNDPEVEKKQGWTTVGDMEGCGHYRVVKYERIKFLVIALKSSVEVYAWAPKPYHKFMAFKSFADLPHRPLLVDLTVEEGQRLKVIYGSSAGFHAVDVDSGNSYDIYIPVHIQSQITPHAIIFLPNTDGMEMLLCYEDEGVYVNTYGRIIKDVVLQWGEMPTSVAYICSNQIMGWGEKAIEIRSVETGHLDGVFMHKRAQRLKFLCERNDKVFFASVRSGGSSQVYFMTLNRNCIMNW
Activated CDC42 kinase 1 (Homo sapiens), sequence (Q07912 whole entry, looked up): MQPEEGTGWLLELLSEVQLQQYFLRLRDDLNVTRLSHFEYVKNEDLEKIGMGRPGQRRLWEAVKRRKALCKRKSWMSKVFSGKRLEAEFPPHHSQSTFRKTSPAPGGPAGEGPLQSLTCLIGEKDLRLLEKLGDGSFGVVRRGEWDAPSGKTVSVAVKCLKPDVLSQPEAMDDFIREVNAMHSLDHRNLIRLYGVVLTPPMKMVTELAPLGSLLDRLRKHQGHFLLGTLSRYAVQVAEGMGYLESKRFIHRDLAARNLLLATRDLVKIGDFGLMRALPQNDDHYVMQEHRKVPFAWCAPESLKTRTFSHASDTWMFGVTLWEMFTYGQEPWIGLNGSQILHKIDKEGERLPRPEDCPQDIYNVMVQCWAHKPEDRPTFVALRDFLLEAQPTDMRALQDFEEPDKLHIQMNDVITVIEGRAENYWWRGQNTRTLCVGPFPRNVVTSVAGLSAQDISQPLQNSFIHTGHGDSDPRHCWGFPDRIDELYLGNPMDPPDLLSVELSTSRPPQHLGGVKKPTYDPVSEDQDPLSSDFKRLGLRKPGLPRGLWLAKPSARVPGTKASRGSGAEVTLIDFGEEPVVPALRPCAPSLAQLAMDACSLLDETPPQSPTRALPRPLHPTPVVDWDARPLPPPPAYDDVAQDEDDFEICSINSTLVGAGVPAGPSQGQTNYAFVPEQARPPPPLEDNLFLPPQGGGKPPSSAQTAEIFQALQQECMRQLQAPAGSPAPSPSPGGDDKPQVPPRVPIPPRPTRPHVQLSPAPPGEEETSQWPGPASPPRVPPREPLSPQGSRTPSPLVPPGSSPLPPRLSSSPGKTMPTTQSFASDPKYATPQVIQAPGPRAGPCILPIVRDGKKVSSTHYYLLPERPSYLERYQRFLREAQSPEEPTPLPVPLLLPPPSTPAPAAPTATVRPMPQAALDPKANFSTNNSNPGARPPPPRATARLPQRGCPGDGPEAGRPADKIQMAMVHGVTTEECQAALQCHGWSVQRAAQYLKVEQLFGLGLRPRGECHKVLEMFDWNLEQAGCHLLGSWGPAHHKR
Serine/threonine-protein kinase Sgk2 (Homo sapiens), sequence (Q9HBY8 whole entry): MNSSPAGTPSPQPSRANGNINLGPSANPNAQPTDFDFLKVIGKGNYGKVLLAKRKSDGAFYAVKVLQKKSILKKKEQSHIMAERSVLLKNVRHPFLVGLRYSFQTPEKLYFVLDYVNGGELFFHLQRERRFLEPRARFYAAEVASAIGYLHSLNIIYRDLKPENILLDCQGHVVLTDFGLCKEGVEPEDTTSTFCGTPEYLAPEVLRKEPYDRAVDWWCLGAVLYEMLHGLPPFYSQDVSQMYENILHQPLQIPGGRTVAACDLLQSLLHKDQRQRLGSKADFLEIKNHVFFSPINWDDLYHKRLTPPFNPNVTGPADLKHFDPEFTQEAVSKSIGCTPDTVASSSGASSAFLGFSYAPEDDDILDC
Homeodomain-interacting protein kinase 3 (Homo sapiens), sequence (Q9H422 whole entry, looked up): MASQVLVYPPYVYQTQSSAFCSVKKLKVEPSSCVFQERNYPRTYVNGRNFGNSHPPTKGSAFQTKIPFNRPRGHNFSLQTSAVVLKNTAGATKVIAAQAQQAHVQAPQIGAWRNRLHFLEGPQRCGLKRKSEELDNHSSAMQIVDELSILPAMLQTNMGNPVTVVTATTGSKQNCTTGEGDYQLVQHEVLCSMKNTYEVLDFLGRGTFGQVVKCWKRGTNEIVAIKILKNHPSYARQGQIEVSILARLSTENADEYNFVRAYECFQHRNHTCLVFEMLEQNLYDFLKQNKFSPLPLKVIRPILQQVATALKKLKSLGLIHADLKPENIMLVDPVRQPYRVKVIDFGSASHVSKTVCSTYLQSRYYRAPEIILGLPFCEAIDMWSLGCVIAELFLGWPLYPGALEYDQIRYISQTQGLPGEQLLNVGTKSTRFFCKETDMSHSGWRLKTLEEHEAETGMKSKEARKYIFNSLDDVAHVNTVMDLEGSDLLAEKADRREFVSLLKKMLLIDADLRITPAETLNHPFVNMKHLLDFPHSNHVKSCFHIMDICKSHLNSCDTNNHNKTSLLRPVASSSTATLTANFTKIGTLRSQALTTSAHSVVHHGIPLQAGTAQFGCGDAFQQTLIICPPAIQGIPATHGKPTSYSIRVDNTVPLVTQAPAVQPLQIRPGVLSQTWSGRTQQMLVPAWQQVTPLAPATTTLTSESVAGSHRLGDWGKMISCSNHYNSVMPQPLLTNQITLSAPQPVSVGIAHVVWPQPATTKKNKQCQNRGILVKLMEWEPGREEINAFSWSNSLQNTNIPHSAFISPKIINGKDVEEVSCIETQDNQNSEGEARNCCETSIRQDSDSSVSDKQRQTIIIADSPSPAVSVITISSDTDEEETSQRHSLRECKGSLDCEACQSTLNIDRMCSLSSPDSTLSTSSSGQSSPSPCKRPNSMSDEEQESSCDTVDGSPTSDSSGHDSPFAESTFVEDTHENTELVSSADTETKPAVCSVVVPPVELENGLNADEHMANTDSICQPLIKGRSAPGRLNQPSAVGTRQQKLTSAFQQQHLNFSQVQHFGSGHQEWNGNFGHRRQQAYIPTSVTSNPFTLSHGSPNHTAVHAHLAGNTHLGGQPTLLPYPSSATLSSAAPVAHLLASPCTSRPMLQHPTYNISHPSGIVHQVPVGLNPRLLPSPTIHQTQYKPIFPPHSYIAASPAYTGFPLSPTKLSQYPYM
Serine/threonine-protein kinase 24 (Homo sapiens), sequence (Q9Y6E0 whole entry, looked up): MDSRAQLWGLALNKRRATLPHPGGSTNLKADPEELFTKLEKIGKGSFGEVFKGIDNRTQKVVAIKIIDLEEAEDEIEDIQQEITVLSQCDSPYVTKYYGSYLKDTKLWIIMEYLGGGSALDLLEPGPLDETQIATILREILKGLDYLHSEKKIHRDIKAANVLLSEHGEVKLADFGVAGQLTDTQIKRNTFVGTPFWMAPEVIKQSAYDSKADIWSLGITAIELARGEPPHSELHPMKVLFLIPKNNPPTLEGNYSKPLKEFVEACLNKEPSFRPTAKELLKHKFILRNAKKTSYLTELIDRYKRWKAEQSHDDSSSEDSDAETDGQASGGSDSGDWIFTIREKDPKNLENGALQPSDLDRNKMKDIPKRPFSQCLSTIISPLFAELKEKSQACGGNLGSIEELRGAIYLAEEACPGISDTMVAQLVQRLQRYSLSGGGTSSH

`O=C1Nc2ncccc2/C1=C1/Nc2ncccc2C1=O` gave an Activity [1] of 51%, an Activity [2] of 93% and an Activity [3] of 98%. For the same compound, the Activity [4] was 107%, the Activity [5] was 160% and the Activity [6] was 120%. It also gave an Activity [7] of 73%, an Activity [8] of 89% and an Activity (MCF7 [9]) of 58.28%. For the same compound, the GI50 (786-0) was 4190 nM, the Activity [10] was 105% and the Activity [11] was 127%. It also gave a GI50 (CCRF-CEM) of 2740 nM, an Activity [12] of 82% and a GI50 (DU-145) of 474 nM. The Activity [13] was 62%, the Activity [14] was 93% and the Activity [15] was 113%. The GI50 (SK-MEL-5) was 160 nM, the Activity [16] was 97% and the Activity [17] was 101%. For the same compound, the Activity [18] was 94%, the GI50 (TK-10) was 2270 nM and the GI50 (MOLT-4) was 3320 nM. For the same compound, the Activity [19] was 107%, the Activity [20] was 120% and the Activity [21] was 99%. The Activity (MCF7 [22]) was 63.05%, the Activity [23] was 86% and the Activity [24] was 85%. For the same compound, the Activity [25] was 91%, the Activity [26] was 94% and the Activity (Homo sapiens) was 91%.
